For data set [1], the system named is Escherichia coli. Nature of the data set: Photodynamic inactivation of Escherichia coli ATCC 25922 at the fluence of 32 J/cm2 light at 5 uM after 10 mins. It is filed as functional. An outline of the steps:
(§1)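 Exponential cultures were used: bacteria about 10^8 cells/mL in BHI, Candida in YM. Cells were dark-incubated with dye for 10 min at room temperature, then washed and resuspended in PBS without Ca2+/Mg2+. Illumination used 30-nm band-pass red light (630, 652 or 660 ± 15 nm per dye) at 60–100 mW/cm2 and room temperature. Ten-fold serial dilutions were plated on BHI agar at 37 °C overnight. CFU survival was expressed relative to untreated cells, in triplicate.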

Data set [2] relates to Enterococcus faecalis. The data set can be described thus: Cellular uptake in Enterococcus faecalis ATCC 29212 at 2 uM after 10 mins. It is filed as functional, organism-based. An outline of the steps: (§2)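 Exponential-phase cells (bacteria in BHI, yeast in YM, 37 °C, 150 rpm) were incubated with dye in the dark for 10 min at room temperature. Centrifugation at 1550g for 6 min removed unbound dye, and pellets were resuspended in PBS without Ca2+/Mg2+. Pellets were dissolved in 10% SDS for ≥24 h. Fluorescence peak height was read at the dye-specific excitation and emission, against SDS calibration curves. Means of three experiments.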

Data set [3] relates to Candida albicans. Nature of the data set: Photodynamic inactivation of Candida albicans ATCC 18804 at the fluence of 4 J/cm2 light at 20 uM after 10 mins. It counts as functional. Put shortly:
as §1

The nature of data set [4]: Partition coefficient, log P at pH 7.4. It is filed as physicochemical. As to conditions: octanol/water.
For data set [5], the system named is Enterococcus faecalis. The data set can be described thus: Photodynamic inactivation of Enterococcus faecalis ATCC 29212 at the fluence of 8 J/cm2 light at 2 uM after 10 mins. It is filed as functional. Put shortly: as §1
Data set [6] deals with Enterococcus faecalis. Nature of the data set: Photodynamic inactivation of Enterococcus faecalis ATCC 29212 at the fluence of 64 J/cm2 light at 2 uM after 10 mins. It is filed as functional. An outline of the steps:
as §1

In data set [7] the test system is Candida albicans. The data set can be described thus: Photodynamic inactivation of Candida albicans ATCC 18804 at the fluence of 64 J/cm2 light at 20 uM after 10 mins. It counts as functional. An outline of the steps: as §1
In data set [8] the test system is Escherichia coli. Nature of the data set: Photodynamic inactivation of Escherichia coli ATCC 25922 at the fluence of 64 J/cm2 light at 5 uM after 10 mins. It counts as functional. Put shortly: as §1
The subject of data set [9] is Escherichia coli. Nature of the data set: Cellular uptake in Escherichia coli ATCC 25922 at 5 uM after 10 mins. It is filed as functional, organism-based. Put shortly: as §2
Data set [10] has as its system Candida albicans. The data set can be described thus: Photodynamic inactivation of Candida albicans ATCC 18804 at the fluence of 80 J/cm2 light at 20 uM after 10 mins. It counts as functional. An outline of the steps: as §1
The subject of data set [11] is Enterococcus faecalis. The data set can be described thus: Photodynamic inactivation of Enterococcus faecalis ATCC 29212 at the fluence of 80 J/cm2 light at 2 uM after 10 mins. It counts as functional. Put shortly:
as §1

The test system of data set [12] is Candida albicans. Nature of the data set: Cellular uptake in Candida albicans ATCC 18804 at 20 uM after 10 mins. It is filed as functional, organism-based. Put shortly:
as §2

For data set [13], the system named is Escherichia coli. Nature of the data set: Photodynamic inactivation of Escherichia coli ATCC 25922 at the fluence of 80 J/cm2 light at 5 uM after 10 mins. It is filed as functional. Put shortly:
as §1

Where only a bound is given, the exact number is not on record here.

As for `CC/N=c1/cc2[se]c3cc(N(CC)CC)ccc3nc-2c2ccccc12.Cl`, the Activity is greater than 100% in the data set with Escherichia coli [1], greater than 99% with Candida albicans [3] and greater than 99.999% in the data set with Enterococcus faecalis [5]. The compound further gave a Drug uptake with Enterococcus faecalis [2] of 75%. Further, in data set [4], the logD (as a rule, the decadic logarithm of the distribution of all forms, ionised or not, between an organic phase and buffer at a given pH) is 2.08.
Take `CC/N=c1/cc2sc3cc(N(CC)CC)ccc3nc-2c2ccccc12.Cl`: the Activity in the data set on Enterococcus faecalis [6] was greater than 99.9%; with Candida albicans [7], greater than 98%; in the data set on Escherichia coli [8], greater than 99%. Besides, the Drug uptake in the data set on Escherichia coli [9] turned out to be 75%. Besides, the logD in data set [4] worked out at 2.76.
Turning to `CC/N=c1/cc2oc3cc(N(CC)CC)ccc3nc-2c2ccccc12.Cl`, the Activity in the data set on Candida albicans [10] is greater than 97%; in the data set on Enterococcus faecalis [11], 95%; in the data set with Escherichia coli [13], 90%. Further, the Drug uptake in the data set on Candida albicans [12] came to 75%. The same compound came in with a log distribution coefficient (logD) in data set [4] of 2.69.
